pEC50: −log10 of the molar value.
What was measured:
[1] = tested on: Human coronavirus 229E; assay: Antiviral activity against Human coronavirus 229E infected in HEL cells assessed as reduction in virus-induced pathogenicity after 3 days by microscopic method; assay type: functional, organism-based; conditions: 72 h
[2] = Cytotoxicity against HEL cells assessed as alteration in cell morphology after 3 days by microscopic method; assay type: cell-based; conditions: human
Method in brief: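 HEL cells were seeded at 5 x 10^3 cells/well and exposed to graded compound concentrations, up to 100 μM, in parallel with the antiviral assay. Cell morphology was examined by light microscopy. MCC is the minimum concentration causing a microscopically detectable alteration of normal cell morphology.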

[3] = tested on: Human alphaherpesvirus 1; assay: Antiviral activity against Herpes simplex virus 1 KOS infected in human HEL cells assessed as inhibition of virus-induced cytopathic effect after 3 days by microscopic method; assay type: functional, organism-based; conditions: Human alphaherpesvirus 1, KOS, 72 h
[4] = tested on: Human alphaherpesvirus 2; assay: Antiviral activity against Human herpesvirus 2 strain G infected in human HEL cells assessed as inhibition of virus-induced cytopathic effect after 3 days by microscopic method; assay type: functional, organism-based; conditions: Human alphaherpesvirus 2, strain G, 72 h
[5] = tested on: Human alphaherpesvirus 1; assay: Antiviral activity against acyclovir-resistant TK-defecient Herpes simplex virus 1 KOS infected in human HEL cells assessed as inhibition of virus-induced cytopathic effect after 3 days by microscopic method; assay type: functional, organism-based; conditions: Human alphaherpesvirus 1, KOS, 72 h
[6] = tested on: Vaccinia virus; assay: Antiviral activity against Vaccinia virus infected in human HEL cells assessed as inhibition of virus-induced cytopathic effect after 3 days by microscopic method; assay type: functional, organism-based; conditions: Orthopoxvirus vaccinia, 72 h
[7] = tested on: Human adenovirus 2; assay: Antiviral activity against Human adenovirus 2 infected in human HEL cells assessed as inhibition of virus-induced cytopathic effect after 3 days by microscopic method; assay type: functional, organism-based; conditions: Human mastadenovirus C, 72 h
Method in brief: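 HEL cells were infected with adenovirus 2 for 2 h. Residual virus was then removed and the cells were incubated with medium containing graded compound concentrations for 3 days at 37°C. Virus-induced cytopathogenicity was scored microscopically.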

[8] = Selectivity index, ratio of MCC for HEL cells to EC50 for Human coronavirus 229E infected in HEL cells; assay type: toxicity, cell-based; conditions: read-out: Selectivity Index
Method in brief: (§1)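 SI is MCC divided by EC50. […] MCC was measured in parallel on HEL cells seeded at 5 x 10^3 cells/well, as the lowest concentration causing microscopically visible alteration of cell morphology. The top concentration tested was 100 µM.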

[9] = Selectivity index, ratio of MCC for HEL cells to EC50 for Herpes simplex virus 1 KOS infected in HEL cells; assay type: toxicity, cell-based; conditions: human, read-out: Selectivity Index; method in brief: as §1
[10] = Selectivity index, ratio of MCC for HEL cells to EC50 for Herpes simplex virus 2 strain G infected in HEL cells; assay type: toxicity, cell-based; conditions: human, read-out: Selectivity Index; method in brief: as §1
[11] = Selectivity index, ratio of MCC for HEL cells to EC50 for acyclovir-resistant TK-defecient Herpes simplex virus 1 KOS infected in HEL cells; assay type: toxicity, cell-based; conditions: human, read-out: Selectivity Index; method in brief: as §1
[12] = Selectivity index, ratio of MCC for HEL cells to EC50 for Vaccinia virus infected in HEL cells; assay type: toxicity, cell-based; conditions: human, read-out: Selectivity Index; method in brief: as §1
[13] = Selectivity index, ratio of MCC for HEL cells to EC50 for Human adenovirus 2 infected in HEL cells; assay type: toxicity, cell-based; conditions: read-out: Selectivity Index; method in brief: as §1

`CCOC(=O)C1(Cc2ccccc2)CN(c2ccccc2)Cc2nnn(Cc3ccc(Cl)c(Cl)c3)c21` (configuration not stated) showed a pEC50 [1] of under 4.00, an MCC at 72 h [2] of over 100 µM and a pEC50 [3] of under 4.00. It also gave a pEC50 [4] of under 4.00, a pEC50 [5] of under 4.00 and a pEC50 [6] of under 4.00. The pEC50 [7] was under 4.00, the selectivity ratio [8] was over 8 and the selectivity ratio [9] was over 8. It also gave a selectivity ratio [10] of over 8, a selectivity ratio [11] of over 8 and a selectivity ratio [12] of over 8. It also gave a selectivity ratio [13] of over 8.

Work on `CCOC(=O)C1(Cc2ccccc2)CN(c2ccccc2)Cc2nnn(Cc3cccc(Cl)c3)c21` (configuration not stated) yielded a pEC50 [1] of under 4.00, an MCC at 72 h [2] of over 100 µM and a pEC50 [3] of under 4.00. The pEC50 [4] was under 4.00, the pEC50 [5] was under 4.00 and the pEC50 [6] was under 4.00. It also gave a pEC50 [7] of under 4.00, a selectivity ratio [8] of over 8 and a selectivity ratio [9] of over 8. The selectivity ratio [10] was over 8, the selectivity ratio [11] was over 8 and the selectivity ratio [12] was over 8. For the same compound, the selectivity ratio [13] was over 8.

Work on `CCOC(=O)C1(Cc2ccccc2)CN(c2ccccc2)Cc2nnn(Cc3c(F)cccc3Cl)c21` (configuration not stated) yielded a pEC50 [1] of under 4.00, an MCC at 72 h [2] of over 100 µM and a pEC50 [3] of under 4.00. The pEC50 [4] was under 4.00, the pEC50 [5] was under 4.00 and the pEC50 [6] was under 4.00. It also gave a pEC50 [7] of under 4.00, a selectivity ratio [8] of over 8 and a selectivity ratio [9] of over 8. It also gave a selectivity ratio [10] of over 8, a selectivity ratio [11] of over 8 and a selectivity ratio [12] of over 8. It also gave a selectivity ratio [13] of over 8.

Compound `CCOC(=O)C1(Cc2ccccc2)CN(c2ccccc2)Cc2nnn(CCc3ccc(OC)cc3)c21` (configuration not stated) has a pEC50 [1] of under 4.00, an MCC at 72 h [2] of at least 20 µM and a pEC50 [3] of under 4.00. The pEC50 [4] was under 4.00, the pEC50 [5] was under 4.00 and the pEC50 [6] was under 4.00. The pEC50 [7] was under 4.00, the selectivity ratio [8] was over 8 and the selectivity ratio [9] was over 8. The selectivity ratio [10] was over 8, the selectivity ratio [11] was over 8 and the selectivity ratio [12] was over 8. The selectivity ratio [13] was over 8.

In the case of `CCOC(=O)C1(Cc2ccccc2)CN(c2ccccc2)Cc2nnn(Cc3ccccc3Cl)c21` (configuration not stated), the pEC50 [1] was under 4.00, the MCC at 72 h [2] was over 100 µM and the pEC50 [3] was under 4.00. The pEC50 [4] was under 4.00, the pEC50 [5] was under 4.00 and the pEC50 [6] was under 4.00. The pEC50 [7] was under 4.00, the selectivity ratio [8] was over 8 and the selectivity ratio [9] was over 8. It also gave a selectivity ratio [10] of over 8, a selectivity ratio [11] of over 8 and a selectivity ratio [12] of over 8. For the same compound, the selectivity ratio [13] was over 8.

With `CCOC(=O)C1(Cc2ccccc2)CN(c2ccccc2)Cc2nnn(Cc3ccc(Cl)cc3)c21` (configuration not stated) the pEC50 [1] was under 4.00, the MCC at 72 h [2] was over 100 µM and the pEC50 [3] was under 4.00. The pEC50 [4] was under 4.00, the pEC50 [5] was under 4.00 and the pEC50 [6] was under 4.00. The pEC50 [7] was under 4.00, the selectivity ratio [8] was over 8 and the selectivity ratio [9] was over 8. It also gave a selectivity ratio [10] of over 8, a selectivity ratio [11] of over 8 and a selectivity ratio [12] of over 8. The selectivity ratio [13] was over 8.

Compound `CCOC(=O)C1(Cc2ccccc2)CN(c2ccccc2)Cc2nnn(CCc3cc4ccccc4[nH]3)c21` (configuration not stated) has a pEC50 [1] of 5.02, an MCC at 72 h [2] of over 100 µM and a pEC50 [3] of under 4.00. It also gave a pEC50 [4] of under 4.00, a pEC50 [5] of under 4.00 and a pEC50 [6] of under 4.00. It also gave a pEC50 [7] of under 4.00, a selectivity ratio [8] of over 8 and a selectivity ratio [9] of over 8. It also gave a selectivity ratio [10] of over 8, a selectivity ratio [11] of over 8 and a selectivity ratio [12] of over 8. It also gave a selectivity ratio [13] of over 8.

For `CCOC(=O)C1(Cc2ccccc2)CN(c2ccccc2)Cc2nnn(CCc3ccccc3OC)c21` (configuration not stated), the pEC50 [1] was under 4.00, the MCC at 72 h [2] was at least 100 µM and the pEC50 [3] was under 4.00. It also gave a pEC50 [4] of under 4.00, a pEC50 [5] of under 4.00 and a pEC50 [6] of under 4.00. The pEC50 [7] was under 4.00, the selectivity ratio [8] was over 8 and the selectivity ratio [9] was over 8. The selectivity ratio [10] was over 8, the selectivity ratio [11] was over 8 and the selectivity ratio [12] was over 8. It also gave a selectivity ratio [13] of over 8.

`CCOC(=O)C1(Cc2ccccc2)CN(c2ccccc2)Cc2nnn(Cc3ccco3)c21` (configuration not stated) gave a pEC50 [1] of under 4.00, an MCC at 72 h [2] of 100 µM and a pEC50 [3] of under 4.00. For the same compound, the pEC50 [4] was under 4.00, the pEC50 [5] was under 4.00 and the pEC50 [6] was under 4.00. The pEC50 [7] was under 4.00, the selectivity ratio [8] was over 8 and the selectivity ratio [9] was over 8. The selectivity ratio [10] was over 8, the selectivity ratio [11] was over 8 and the selectivity ratio [12] was over 8. The selectivity ratio [13] was over 8.
